Calls of active or inactive are those of the source. The rule behind the calls is not given here.
What was measured:
THP-1 [1] = experiment: Cytotoxicity against human THP1 cells transfected with human TLR7/8 assessed as reduction in cell viability at 100 uM incubated for 16 hrs by WST-1 assay; type: cell-based; settings: thp-1, 16 h
[2] = target: Toll-like receptor 7 (Mus musculus) (UniProt P58681); experiment: Inhibition of endogenous mouse TLR7 in mouse RAW264.7 cells assessed as resiquimod-induced NO production at > 5 uM incubated for 18 to 24 hrs
[3] = target: T1, Toll-like receptor 8 (Homo sapiens) (UniProt Q9NR97); experiment: Inhibition of human TLR8 expressed in HEK293 cells assessed as reduction in R848-induced NFkappaB production at 5 to 20 uM incubated for 16 hrs by quanti-blue SEAP assay; type: cell-based
T1 sequence (whole entry): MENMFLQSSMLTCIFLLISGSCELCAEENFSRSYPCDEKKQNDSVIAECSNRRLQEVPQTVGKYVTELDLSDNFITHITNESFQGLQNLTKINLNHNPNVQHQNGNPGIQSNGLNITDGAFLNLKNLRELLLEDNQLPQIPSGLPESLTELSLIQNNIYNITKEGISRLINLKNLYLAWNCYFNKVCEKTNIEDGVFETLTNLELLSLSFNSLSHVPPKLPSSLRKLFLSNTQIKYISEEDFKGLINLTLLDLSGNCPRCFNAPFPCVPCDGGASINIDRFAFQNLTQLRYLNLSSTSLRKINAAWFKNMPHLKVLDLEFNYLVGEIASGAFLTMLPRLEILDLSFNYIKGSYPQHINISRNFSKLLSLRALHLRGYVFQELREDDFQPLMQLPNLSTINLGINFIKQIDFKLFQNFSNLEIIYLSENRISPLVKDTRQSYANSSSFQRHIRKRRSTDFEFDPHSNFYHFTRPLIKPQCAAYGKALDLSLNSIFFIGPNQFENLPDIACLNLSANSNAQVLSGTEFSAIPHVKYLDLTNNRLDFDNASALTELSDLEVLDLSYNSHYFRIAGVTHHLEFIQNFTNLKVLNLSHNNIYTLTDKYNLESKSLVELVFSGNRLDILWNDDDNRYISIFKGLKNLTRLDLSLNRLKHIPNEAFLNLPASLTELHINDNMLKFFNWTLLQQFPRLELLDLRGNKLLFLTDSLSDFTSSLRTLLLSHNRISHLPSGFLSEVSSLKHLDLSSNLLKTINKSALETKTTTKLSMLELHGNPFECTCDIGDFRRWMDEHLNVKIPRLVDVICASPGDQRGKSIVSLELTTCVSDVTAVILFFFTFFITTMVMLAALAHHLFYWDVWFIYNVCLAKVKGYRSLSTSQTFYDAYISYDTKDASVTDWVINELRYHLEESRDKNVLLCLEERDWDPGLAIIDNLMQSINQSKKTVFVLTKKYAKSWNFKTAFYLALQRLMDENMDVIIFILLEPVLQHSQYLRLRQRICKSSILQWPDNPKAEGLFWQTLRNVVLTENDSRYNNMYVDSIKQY
How it was run: (§1)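 Selectivity panel in stably transfected HEK 293-Blue cells, each overexpressing one human TLR with an inducible SEAP reporter. Agonists: Pam3CSK4 (TLR1/2), Pam2CSK4 (TLR2/6), poly(I:C) (TLR3), LPS (TLR4), R848 (TLR7/8), ODN 2006 (TLR9). Cells were exposed to compound for 16 h. Activity = (raw − untreated)/(ligand + solvent − untreated), with ligand + solvent set as 100%.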

THP-1 [4] = experiment: Inhibition of IFN mediated immune response in human THP1 cells assessed as inhibition of 3p-hpRNA-induced RIG1 signalling pathway at 5 to 20 uM incubated for 16 hrs by luciferase assay; type: functional, cell-based
How it was run: (§2)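 THP1-Dual monocytes carrying Lucia luciferase and SEAP reporters were stimulated with 3p-hpRNA (RIG-I agonist) or Y-form dsDNA G3-YSD (cGAS agonist), with or without compound. Secreted Lucia luciferase luminescence was measured as the type I IFN read-out. Mean ± s.d., n = 3 independent experiments.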

THP-1 [5] = experiment: Inhibition of IFN mediated immune response in human THP1 cells assessed as inhibition of G3-YSD-induced cGAS signalling pathway at 5 to 20 uM incubated for 16 hrs by luciferase assay; type: functional, cell-based; how it was run: as §2
[6] = target: T2, Toll-like receptor 7 (Homo sapiens) (UniProt Q9NYK1); experiment: Inhibition of human TLR7 expressed in HEK293 cells assessed as reduction in resiquimod-induced NFkappaB production at 0.5 uM incubated for 16 hrs by quanti-blue SEAP assay; type: cell-based; how it was run: as §1
T2 sequence (whole entry): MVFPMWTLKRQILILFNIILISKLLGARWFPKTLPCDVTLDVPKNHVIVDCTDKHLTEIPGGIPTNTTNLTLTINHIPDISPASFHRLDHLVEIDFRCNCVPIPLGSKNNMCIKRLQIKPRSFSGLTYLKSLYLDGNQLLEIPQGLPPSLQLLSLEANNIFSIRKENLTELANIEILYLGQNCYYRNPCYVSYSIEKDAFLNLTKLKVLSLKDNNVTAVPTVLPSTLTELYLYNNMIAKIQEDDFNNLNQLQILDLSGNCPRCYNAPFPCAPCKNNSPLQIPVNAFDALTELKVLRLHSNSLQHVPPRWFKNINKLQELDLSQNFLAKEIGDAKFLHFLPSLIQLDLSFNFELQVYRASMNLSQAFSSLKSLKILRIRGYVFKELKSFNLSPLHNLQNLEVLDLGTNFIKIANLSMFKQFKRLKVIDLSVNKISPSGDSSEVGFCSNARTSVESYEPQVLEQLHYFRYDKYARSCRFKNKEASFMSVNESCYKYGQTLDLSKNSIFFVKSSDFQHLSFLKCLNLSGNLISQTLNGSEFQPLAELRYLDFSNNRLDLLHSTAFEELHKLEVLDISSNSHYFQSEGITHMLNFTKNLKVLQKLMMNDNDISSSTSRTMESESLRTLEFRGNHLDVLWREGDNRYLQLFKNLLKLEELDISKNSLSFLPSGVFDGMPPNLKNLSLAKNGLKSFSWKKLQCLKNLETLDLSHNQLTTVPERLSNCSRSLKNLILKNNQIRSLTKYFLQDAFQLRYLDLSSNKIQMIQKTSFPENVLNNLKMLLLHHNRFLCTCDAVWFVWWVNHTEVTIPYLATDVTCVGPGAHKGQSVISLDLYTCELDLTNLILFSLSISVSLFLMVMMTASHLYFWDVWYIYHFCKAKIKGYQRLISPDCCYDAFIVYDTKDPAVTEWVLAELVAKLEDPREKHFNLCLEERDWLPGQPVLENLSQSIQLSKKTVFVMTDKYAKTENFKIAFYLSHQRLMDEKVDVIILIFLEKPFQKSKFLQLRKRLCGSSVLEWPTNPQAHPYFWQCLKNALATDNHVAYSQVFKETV

HEK293 = experiment: Cytotoxicity against human HEK293 cells transfected with human TLR8 assessed as reduction in cell viability up to 5 uM incubated for 16 hrs by WST-1 assay; type: cell-based; settings: hek293, 16 h
[7] = target: Toll-like receptor 4 (Homo sapiens) (UniProt O00206); experiment: Inhibition of human TLR4 expressed in HEK293 cells assessed as reduction in LPS-induced NFkappaB production at 1.5 to 5 uM incubated for 16 hrs by quanti-blue SEAP assay; type: cell-based; how it was run: as §1
Chain of Toll-like receptor 4 (Homo sapiens) (O00206 whole entry): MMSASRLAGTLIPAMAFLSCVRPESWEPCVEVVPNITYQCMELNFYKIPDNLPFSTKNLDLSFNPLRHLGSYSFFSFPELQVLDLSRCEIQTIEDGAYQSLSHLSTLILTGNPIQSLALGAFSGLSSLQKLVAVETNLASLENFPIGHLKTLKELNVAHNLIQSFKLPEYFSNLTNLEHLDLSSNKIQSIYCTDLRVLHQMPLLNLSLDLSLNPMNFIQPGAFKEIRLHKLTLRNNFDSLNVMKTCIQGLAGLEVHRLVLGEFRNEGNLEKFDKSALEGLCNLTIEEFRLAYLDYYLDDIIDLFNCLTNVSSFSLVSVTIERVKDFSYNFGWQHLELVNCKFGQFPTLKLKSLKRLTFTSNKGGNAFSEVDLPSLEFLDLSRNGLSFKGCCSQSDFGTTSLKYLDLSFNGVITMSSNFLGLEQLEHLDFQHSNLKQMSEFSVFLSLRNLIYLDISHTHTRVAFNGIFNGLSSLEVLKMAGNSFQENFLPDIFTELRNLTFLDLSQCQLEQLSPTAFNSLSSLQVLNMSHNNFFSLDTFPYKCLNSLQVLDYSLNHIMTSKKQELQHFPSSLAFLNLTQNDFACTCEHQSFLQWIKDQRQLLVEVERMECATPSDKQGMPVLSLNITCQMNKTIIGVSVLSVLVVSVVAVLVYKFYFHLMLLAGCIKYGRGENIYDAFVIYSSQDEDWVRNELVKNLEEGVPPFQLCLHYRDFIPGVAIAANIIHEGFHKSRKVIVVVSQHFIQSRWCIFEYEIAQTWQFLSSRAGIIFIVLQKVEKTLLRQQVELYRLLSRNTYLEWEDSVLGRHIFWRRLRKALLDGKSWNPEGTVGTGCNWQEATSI

Chain of Toll-like receptor 7 (Mus musculus) (P58681 whole entry, looked up): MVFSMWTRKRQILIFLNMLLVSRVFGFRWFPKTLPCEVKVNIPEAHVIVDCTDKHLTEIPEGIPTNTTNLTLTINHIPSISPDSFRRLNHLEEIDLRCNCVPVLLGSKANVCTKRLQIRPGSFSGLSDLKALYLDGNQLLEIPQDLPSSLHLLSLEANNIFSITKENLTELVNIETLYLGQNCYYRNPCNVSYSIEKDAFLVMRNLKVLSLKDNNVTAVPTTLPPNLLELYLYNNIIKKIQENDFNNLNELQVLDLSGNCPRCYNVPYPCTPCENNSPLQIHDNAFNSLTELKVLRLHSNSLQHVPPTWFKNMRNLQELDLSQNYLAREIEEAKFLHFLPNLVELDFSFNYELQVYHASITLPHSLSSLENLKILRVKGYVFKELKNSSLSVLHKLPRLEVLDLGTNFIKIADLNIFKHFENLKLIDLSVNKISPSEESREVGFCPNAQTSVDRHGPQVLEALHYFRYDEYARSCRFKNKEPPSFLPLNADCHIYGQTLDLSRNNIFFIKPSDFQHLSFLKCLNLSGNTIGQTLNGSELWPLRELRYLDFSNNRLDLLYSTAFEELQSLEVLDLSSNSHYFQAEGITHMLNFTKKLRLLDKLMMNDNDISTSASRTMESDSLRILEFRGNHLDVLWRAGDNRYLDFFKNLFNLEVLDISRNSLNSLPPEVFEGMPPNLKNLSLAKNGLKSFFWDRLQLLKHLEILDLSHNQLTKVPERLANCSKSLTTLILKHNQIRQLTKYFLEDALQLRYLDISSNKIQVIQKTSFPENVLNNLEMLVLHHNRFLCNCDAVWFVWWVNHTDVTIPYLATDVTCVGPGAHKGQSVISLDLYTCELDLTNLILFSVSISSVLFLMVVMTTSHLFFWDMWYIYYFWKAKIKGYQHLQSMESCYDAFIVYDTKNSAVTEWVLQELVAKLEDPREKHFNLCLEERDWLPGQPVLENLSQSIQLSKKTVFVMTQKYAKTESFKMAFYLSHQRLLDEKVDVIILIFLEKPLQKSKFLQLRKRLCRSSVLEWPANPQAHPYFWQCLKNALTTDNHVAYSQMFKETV

Compound	inhibition [2]	inhibition [3]	inhibition [6]	other results
O=[N+]([O-])c1c(I)cccc1Oc1ccc(-c2nnco2)cc1	Active	–	–	Activity (THP-1 [1]): Toxic
O=C(Nc1ccc(Oc2cncc(C(F)(F)F)c2)cc1)c1c(F)cccc1Cl	–	Active	inactive	inhibition (THP-1 [4]): Active; inhibition (THP-1 [5]): Active
O=C(Nc1ccc(Oc2cc(C(F)(F)F)cc(C(F)(F)F)c2)cc1)c1c(F)cccc1Cl	–	–	–	Activity (HEK293): Non-Toxic; inhibition [7]: inactive
O=C(Nc1ccc(Oc2cc(C(F)(F)F)cc(C(F)(F)F)c2)cc1)c1c(F)cccc1I	Active	Active	inactive	–
